Measured values from ChEMBL document CHEMBL1152770, “Inhibitors of hepatitis C virus polymerase: synthesis and biological characterization of unsymmetrical dialkyl-hydroxynaphthalenoyl-benzothiadiazines” (J Med Chem, 2009).

Tests used:
[1] = tested on: Nucleic Acid; assay: Ratio of drug level in rat liver after 12 hrs to EC50 for HCV isolate Con1 in presence of 40% human serum; format: tissue-based
[2] = tested on: Nucleic Acid; assay: Ratio of drug level in rat liver after 6 hrs to EC50 for HCV isolate Con1 in presence of 40% human serum; format: tissue-based
[3] = Plasma concentration in rat at 5 mg/kg, po after 6 hrs; format: ADME, organism-based; set-up: dose 5 mg/kg, route oral
Summary of the method: (§1)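 Vehicle DMSO:PEG400 (10:90, v/v). Dosing at 5 mg/kg in rat and monkey; dog 5 mg/kg or 2.5 mg/kg. Protein precipitation with acetonitrile, then LC-MS/MS in negative-ion MRM (m/z 516.2→437.0) against spiked standards with internal standard.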

[4] = Plasma concentration in rat at 5 mg/kg, po after 12 hrs; format: ADME, organism-based; set-up: dose 5 mg/kg, route oral; summary of the method: as §1
[5] = Drug level in rat liver at 5 mg/kg, po after 12 hrs; format: ADME, organism-based; set-up: dose 5 mg/kg, route oral; settings: read-out: Drug uptake
Summary of the method: (§2)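 Rats dosed orally at 5 mg/kg, four groups, sacrificed at 6 and 12 h. Plasma and liver homogenate extracted by acetonitrile protein precipitation with internal standard and quantified by LC-MS (negative-ion MRM). Liver/plasma ratio taken from the two concentrations.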

[6] = Drug level in rat liver at 5 mg/kg, po after 6 hrs; format: ADME, organism-based; set-up: dose 5 mg/kg, route oral; settings: read-out: Drug uptake; summary of the method: as §2
[7] = Ratio of drug level in liver to plasma in rat at 5 mg/kg, po after 12 hrs; format: ADME, organism-based; set-up: dose 5 mg/kg, route oral; summary of the method: as §2
[8] = Ratio of drug level in liver to plasma in rat at 5 mg/kg, po after 6 hrs; format: ADME, organism-based; set-up: dose 5 mg/kg, route oral; summary of the method: as §2

| Structure (SMILES) | Ratio [1] | Ratio [2] | concentration at 6 h [3] | concentration at 12 h [4] | concentration at 12 h [5] | concentration at 6 h [6] | Kp at 12 h [7] | Kp at 6 h [8] |
| --- | --- | --- | --- | --- | --- | --- | --- | --- |
| CC(C)(C)CC[C@@]1(C)C(=O)C(C2=NS(=O)(=O)c3cc(NS(C)(=O)=O)ccc3N2)=C(O)c2ccccc21 | 270 | 1400 |  |  |  |  |  |  |
| CC(C)CC[C@@]1(C)C(=O)C(C2=NS(=O)(=O)c3cc(NS(C)(=O)=O)ccc3N2)=C(O)c2ccccc21 |  |  | 445 nM | 135 nM | 1430 ng/g | 3800 ng/g | 20 | 17 |
